HSP90 inh: HSP90 inhibitors, primary screen, cell lysate, luminescence; Heat shock protein HSP 90 (rabbit reticulocyte lysate; luciferase refolding); Rabbit reticulocyte lysate, luciferase refolding luminescence, 3 h; inhibition, % at 5.6 µM; hit rate 0.91% among 290,000;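 active = inhibition above the screen-wide mean plus 3 SD, computed separately per campaign, cut at about 16% in these data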;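 also: inhibitors lower the luminescence because luciferase stays unfolded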
SENP8 block-1: human SENP8 protease inhibitors, primary screen, biochemical, fluorescence, Nedd8 protein substrate, uHTS | recombinant SENP8 | inhibition, % at 20 µM | hit rate 0.64% among 360,000 | Sentrin-specific protease 8 (Homo sapiens), Q96LD8; in the data active = inhibition mostly above about 40%, no sharp cut-off; inactive = mostly below about 27%
SENP1 inh: human SENP1 catalytic domain inhibitors, primary screen, biochemical, FRET, uHTS | Sentrin-specific protease 1 (Homo sapiens), Q9P0U3 | recombinant SENP1 catalytic domain, CyPet-SUMO1-YPet FRET cleavage | inhibition, % at 10 µM | hit rate 0.21% among 360,000;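 active = inhibition at least 30% at 10 µM, raw YFP signal under a set limit, fluorescence ratio 0.5 to 1.5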
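System: Recombinant human SENP1 catalytic domain, His6-tagged | Incubation: Enzyme reaction for 50 min at room temperature, dark | Medium: Tris pH 8 with BME, BSA, NP40 and catalase | Also added: 25 nM SUMO1 FRET substrate | Compound: 10 µM single point, 0.5% DMSO | Measured by: FRET fluorescence in CFP and YFP emission channels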
SENP8 block-2: SENP8 protease inhibitors, primary screen, biochemical, luminescence. Sentrin-specific protease 8 (Homo sapiens), Q96LD8. purified SENP8, Z-RLRGG-aminoluciferin cleavage. inhibition, % at 10 µM. hit rate 1.2% among 330,000; in the data active = inhibition above about 50%
SENP7 inh: SENP7 protease inhibitors, primary screen, biochemical, luminescence, uHTS. Sentrin-specific protease 7 (Homo sapiens), Q9BQF6. AID 434973, 2010. hit rate 1.5% among 330,000. recombinant SENP7, Z-RLRGG-aminoluciferin luminescence, 40 min. inhibition, % at 5 µM;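 active = inhibition above about 50% at the single test dose, limit read from the data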
Target sequence (Q9BQF6 706-1050 limits assumed): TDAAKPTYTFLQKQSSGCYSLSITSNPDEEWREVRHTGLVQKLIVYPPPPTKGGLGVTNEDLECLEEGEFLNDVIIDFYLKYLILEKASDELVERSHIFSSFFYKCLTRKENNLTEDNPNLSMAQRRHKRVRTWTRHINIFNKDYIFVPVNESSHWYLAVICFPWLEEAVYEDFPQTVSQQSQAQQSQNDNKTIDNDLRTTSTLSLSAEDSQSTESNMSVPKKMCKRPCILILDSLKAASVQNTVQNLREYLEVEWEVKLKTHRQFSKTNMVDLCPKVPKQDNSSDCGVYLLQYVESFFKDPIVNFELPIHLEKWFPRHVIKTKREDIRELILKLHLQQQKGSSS
SENP6 block: SENP6 protease inhibitors, primary screen, biochemical, luminescence, uHTS. Recombinant SENP6 catalytic domain, aminoluciferin luminescence. inhibition, % at 10 µM. hit rate 1.8% among 330,000. AID 2599, 2010;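 active = inhibition above about 50% at the single tested dose, limit read from the data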
SENP8 confirm: SENP8 protease inhibitors, retest, confirmation, biochemical, luminescence, single concentration. shares compounds with SENP7 inh. inhibition, % at 12.5 µM. hit rate 40% among 6,200. Recombinant SENP8, Z-RLRGG-aminoluciferin luminescence, 60 min;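 active = mean inhibition across replicates above about 50%, limit read from the data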
SENP6 conf: SENP6 protease inhibitors, confirmation, biochemical, luminescence, single concentration; shares compounds with SENP7 inh; recombinant SENP6, Z-RLRGG-aminoluciferin luminescence; inhibition, % at 12.5 µM; hit rate 58% among 6,200; AID 488915, 2010
SENP7 conf: SENP7 protease inhibitors, retest, confirmation, biochemical, luminescence, single concentration; shares compounds with SENP7 inh; hit rate 69% among 6,200; recombinant SENP7, Z-RLRGG-aminoluciferin luminescence, 40 min; inhibition, % at 12.5 µM; AID 488917, 2010
Casp3 SENP sel: caspase-3 protease inhibitors, confirmation, selectivity assay for SENP inhibitor project, biochemical, single concentration. hit rate 60% among 6,200. shares compounds with SENP7 inh. purified caspase-3, Z-DEVD-aminoluciferin luminescence, 60 min. inhibition, % at 12.5 µM;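 active = mean inhibition above about 50%, limit read from the data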
Target sequence (P42574 28-227 limits assumed): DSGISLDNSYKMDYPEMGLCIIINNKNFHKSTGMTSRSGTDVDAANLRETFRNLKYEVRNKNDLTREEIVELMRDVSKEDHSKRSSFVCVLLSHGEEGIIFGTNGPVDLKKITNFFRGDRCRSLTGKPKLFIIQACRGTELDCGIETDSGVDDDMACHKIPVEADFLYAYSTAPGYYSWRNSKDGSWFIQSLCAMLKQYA
SENP luc ctr: counter-screen for SENP inhibitors: luminescence interference; inhibition, % at 12.5 µM; hit rate 39% among 6,200; AID 488919; Pre-incubated SENP8/Z-RLRGG-aminoluciferin, luciferase luminescence interference; shares compounds with SENP7 inh;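 active = mean inhibition above about 50% when retested at one dose, limit read from the data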
Numbers stand for hits; n = inactive; x = not tested or not shown. The list is not random: actives were taken first. Their share in the collection is about 2.9%.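 The calls were made as follows, unless noted: active = mean inhibition above about 50% in the one-dose retest (limit read from the data); inactive = the rest.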

SMILES	HSP90 inh	SENP8 block-1	SENP1 inh	SENP8 block-2	SENP7 inh	SENP6 block	SENP8 confirm	SENP6 conf	SENP7 conf	Casp3 SENP sel	SENP luc ctr
O=C(Nc1nnc(-c2ccccc2)s1)c1ccccc1F	n	n	n	n	n	n	x	x	x	x	x
CC(C)Cc1csc(NC(=O)C(C)C)c1C(=O)O	n	n	n	n	n	n	x	x	x	x	x
COc1cc(C(=O)Nc2ccc3c(c2)OCCO3)ccc1OC(F)F	n	n	n	62	77	82	n	71	90	76	75
Cc1nn2cc(-c3ncc(C(F)(F)F)cc3Cl)cnc2c1Br	n	n	n	76	90	83	61	60	n	n	n
O=c1[nH]c(/C=C/c2ccc(Br)cc2)nc2ccccc12	n	n	n	n	89	n	n	n	n	n	n
CC(C)(C)c1ccc(/C=N/NC(=O)c2ccccn2)cc1	n	n	n	59	79	n	n	n	n	n	n
COc1cccc(C(NC(C)=O)c2nc(-c3ccc(OC)nc3)cs2)c1 (stereo not drawn)	x	n	n	x	x	x	x	x	x	x	x
COc1ccccc1/C=C/c1nc2ccc(OC(C)=O)cc2c(=O)o1	n	n	n	64	65	72	n	n	n	n	n
Cc1oc(-c2ccc(C(F)(F)F)cc2)nc1CN(Cc1ccccn1)C[C@@H]1CCC(=O)N1	n	n	n	n	n	n	x	x	x	x	x
Cc1ccc(C(=O)Nc2nc3ccc(S(C)(=O)=O)cc3s2)o1	n	n	n	n	60	n	56	54	84	86	64
O=C(/C=C/c1ccccc1)Nc1cccc(C(=O)O)c1	89	n	n	97	100	99	n	99	103	95	98
O=C1OC[C@H]2CCCN2C(=O)[C@@H](CC(=O)N(CCO)Cc2ccccc2)C/C=C\C[C@@H]1Cc1ccc(F)cc1	x	n	n	n	n	n	x	x	x	x	x
Cn1ccc(C(=O)OCC(=O)Nc2ccccc2Cl)n1	n	n	n	n	n	n	x	x	x	x	x
Cc1ccc(C(=O)NC2(O)C(=O)c3ccccc3C2=O)cc1C	n	100	n	64	60	64	70	85	74	n	n
Cc1ccc(S(=O)(=O)Nc2ccc3ccccc3c2[N+](=O)[O-])cc1	x	n	n	x	x	x	x	x	x	x	x
O=C(Nc1ccc(OC(=O)c2cccs2)cc1)c1ccco1	n	n	n	67	82	87	72	72	94	77	n
COc1ccc(Cn2c(/C=C/c3ccccc3)nc3ccccc32)cc1	n	n	n	81	88	89	90	91	99	71	n
COC(=O)c1ccc(COc2ccc3c(C)c(C)c(=O)oc3c2C)o1	n	x	x	x	x	x	x	x	x	x	x
CN(C)c1ccnc2sc3c(SCc4ccc(Cl)cc4)ncnc3c12	n	n	n	n	58	n	n	n	n	n	n
COc1ccc2c(c1)CC/C(=C\Nc1ccc3c(c1)OCO3)C2=O	n	n	n	61	54	61	n	60	n	n	n
NS(=O)(=O)c1ccc(Nc2nc(-c3ccc(O)cc3O)cs2)cc1	n	n	n	n	n	n	x	x	x	x	x
Cc1csc(NC(=O)c2cccn2C)n1	n	n	n	76	91	82	76	75	96	93	84
CN(C(=O)c1ccccc1Cl)C1CCCCC1	n	n	n	n	n	n	x	x	x	x	x
CC(C)C1Nc2ccc(C(=O)NC3CCCCC3)cc2NC1=O (stereo not drawn)	n	n	n	n	n	n	x	x	x	x	x
COC(=O)c1ccc(OCC(=O)c2ccc(O)cc2O)cc1	n	n	n	n	n	n	x	x	x	x	x
SMILES	HSP90 inh	SENP8 block-1	SENP1 inh	SENP8 block-2	SENP7 inh	SENP6 block	SENP8 confirm	SENP6 conf	SENP7 conf	Casp3 SENP sel	SENP luc ctr
O=C(Nc1sc2c(c1C(=O)O)CCCCC2)c1ccccc1F	n	n	n	94	86	96	97	98	102	95	80
CSCCC(=O)Nc1nc(-c2ccccn2)cs1	n	n	n	x	x	x	x	x	x	x	x
COc1ccc(-c2nc3ccc([N+](=O)[O-])cc3o2)cc1	n	n	n	n	69	n	n	n	n	n	n
Cc1cc(/C=N/NC(=O)c2cccc([N+](=O)[O-])c2)c(C)n1-c1ccccc1	n	n	n	n	n	n	x	x	x	x	x
CCCOC(=O)c1ccc(NC(=O)c2ccccc2OC)cc1	n	n	n	n	n	n	x	x	x	x	x
O=C(O)c1cccc2c(/C=N/Nc3ccccn3)c[nH]c12	n	n	n	88	90	90	65	92	93	93	n
CCOC(=O)[C@@H]1[C@H]2COc3ccccc3[C@H]2N2C(=O)N(c3ccc(Br)cc3)C(=O)[C@]12C	x	n	n	n	n	n	x	x	x	x	x
O=C(N/N=C/c1ccc(Br)cc1)c1ccc(F)cc1	n	n	n	n	n	n	x	x	x	x	x
O=c1c(O)c(-c2cccs2)oc2ccc(Cl)cc12	n	n	n	n	n	n	x	x	x	x	x
COc1ccc(-c2ccc3[nH]c4c(c3c2)CCN2C(=O)[C@@H]([C@H](C)O)[C@@H](N(C)C(=O)Nc3ccccc3)C[C@@H]42)cc1	x	n	n	x	x	x	x	x	x	x	x
Cc1cccn2cc(-c3ccc(S(=O)(=O)N4CCCCC4)cc3)nc12	n	n	n	n	n	n	x	x	x	x	x
CCOC(=O)c1sc(NC(=O)c2ccccc2)cc1C	n	n	n	77	94	93	57	90	100	84	n
c1ccc(-c2nc(-c3ccc(-c4ccon4)s3)no2)cc1	n	n	n	n	80	55	n	n	n	n	n
Clc1ccccc1-c1nc(-c2ccccc2)n[nH]1	n	n	n	53	74	74	n	57	85	62	66

Screening data (PubChem)
